These results are taken from ChEMBL document CHEMBL1135300, “The mechanism of the irreversible inhibition of estrone sulfatase (ES) through the consideration of a range of methane- and amino-sulfonate-based compounds” (Bioorg Med Chem Lett, 2002).

The structures appear in SMILES notation.

The target of assay [1] is T1, Steryl-sulfatase (Homo sapiens) (UniProt P08842).
T1 sequence (whole entry): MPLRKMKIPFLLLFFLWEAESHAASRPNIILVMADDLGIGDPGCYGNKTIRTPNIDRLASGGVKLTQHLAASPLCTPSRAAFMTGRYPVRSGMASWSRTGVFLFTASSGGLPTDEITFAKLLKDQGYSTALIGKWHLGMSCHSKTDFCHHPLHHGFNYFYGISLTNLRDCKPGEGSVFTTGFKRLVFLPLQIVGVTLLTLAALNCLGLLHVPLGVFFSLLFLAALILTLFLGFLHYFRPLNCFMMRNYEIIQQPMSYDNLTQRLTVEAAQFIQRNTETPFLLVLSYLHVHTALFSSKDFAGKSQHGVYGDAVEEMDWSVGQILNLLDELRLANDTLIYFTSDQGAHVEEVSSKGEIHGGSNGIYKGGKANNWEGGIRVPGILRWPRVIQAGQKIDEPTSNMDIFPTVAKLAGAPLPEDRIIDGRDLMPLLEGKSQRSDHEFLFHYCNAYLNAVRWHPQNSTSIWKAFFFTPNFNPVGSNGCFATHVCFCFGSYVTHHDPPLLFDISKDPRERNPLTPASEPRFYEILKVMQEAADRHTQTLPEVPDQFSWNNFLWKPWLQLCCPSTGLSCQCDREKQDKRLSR
The experiment in a line: In vitro inhibition of estrone sulfatase at 1 mM. In outline:
(§1)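 ³H-estrone sulfate (750,000 dpm per tube) with inhibitors from ethanol stock, ethanol evaporated under nitrogen. Placental microsomes in 0.05 M Tris–HCl, pH 7.2, were prewarmed 5 min at 37 °C, then added; 1 mL total, incubated 20 min at 37 °C. Toluene quench, extraction, and scintillation counting of product. Triplicates; no-inhibitor controls; boiled-microsome blanks.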

The target in another assay is T2, Steryl-sulfatase (Homo sapiens, UniProt P08842).
T2 sequence (P08842 whole entry): T1 sequence (whole entry)
As to the kind of experiment: In vitro inhibition of estrone sulfatase. In short, it runs like this: as §1

The target of assay [2] is T1, Steryl-sulfatase (Homo sapiens). The experiment in a line: In vitro inhibition of estrone sulfatase at 10 mM. In outline: as §1

For orientation: inhibition means how much of the control response was suppressed.

In the case of `NS(=O)(=O)Oc1ccccc1` [PHENYLSULFAMATE], the inhibition in assay [1] was found to be 29.7%. For the same compound, on Steryl-sulfatase, the IC50 is more than 10000 uM l-1. For `NS(=O)(=O)Oc1ccc(Br)cc1` the same measures were 50.8% and 912 uM l-1.

For the compound `NS(=O)(=O)OCC(Cl)(Cl)Cl`, the inhibition in assay [1] is 60%. Moreover, on Steryl-sulfatase, the IC50 is listed as 750 uM l-1. On to `NS(=O)(=O)Oc1ccc([N+](=O)[O-])cc1`, for which the inhibition in assay [1] amounted to 82.5%. For the same compound, the IC50 on Steryl-sulfatase is recorded as 330 uM l-1. `NS(=O)(=O)OCC(Cl)Cl` came in with an inhibition in assay [1] of 30%. Still for that read-out and setting: under `CCCCCCCCCOS(C)(=O)=O` stands 28%. In turn, `NS(=O)(=O)Oc1cccc(I)c1` yielded an inhibition in assay [1] of 89.4%. Besides, the IC50 against Steryl-sulfatase is reported as 120 uM l-1. For `N#Cc1ccc(OS(N)(=O)=O)cc1` the same measures were 74.4% and 300 uM l-1. `CCCCCCCCOS(N)(=O)=O` returned an inhibition in assay [2] of 0%. Take `N#Cc1cccc(OS(N)(=O)=O)c1`: in assay [1], the inhibition turned out to be 84.3%. This compound yielded an IC50 against Steryl-sulfatase of 191 uM l-1. `Cc1cccc(OS(N)(=O)=O)c1` displayed an inhibition in assay [1] of 39.5%. The compound also had an IC50 against Steryl-sulfatase of 2089 uM l-1. On the same counts, the results for `NS(=O)(=O)Oc1cccc([N+](=O)[O-])c1` are 90.4% and 120 uM l-1. Consider `NS(=O)(=O)Oc1cccc(F)c1`, for which the inhibition in assay [1] stood at 79.6%. The compound further displayed an IC50 against Steryl-sulfatase of 2089 uM l-1. In assay [1], `NS(=O)(=O)OCCCl` gave an inhibition of 15%.

In assay [1], `NS(=O)(=O)Oc1ccc(F)cc1` returned an inhibition of 37%. The compound also yielded an IC50 against Steryl-sulfatase of 537 uM l-1.

For `NS(=O)(=O)Oc1ccc(Cl)cc1`, the inhibition in assay [1] turned out to be 37.6%. Moreover, the IC50 at Steryl-sulfatase was determined as 1585 uM l-1. Compound `Cc1ccc(OS(N)(=O)=O)cc1` showed an inhibition in assay [1] of 27.4%. On Steryl-sulfatase, this compound displayed an IC50 of more than 10000 uM l-1. For `NS(=O)(=O)Oc1cccc(Cl)c1` the same measures were 62% and 537 uM l-1. On to `CCCCCCCCCOS(N)(=O)=O`, for which, in assay [2], the inhibition worked out at 0%.

`CCCCCCCOS(N)(=O)=O` displayed an inhibition in assay [2] of 0%. Compound `NS(=O)(=O)Oc1ccc(I)cc1` registered an inhibition in assay [1] of 66%. Besides, the IC50 on Steryl-sulfatase worked out at 560 uM l-1. `CCCCCCCCCCCCOS(C)(=O)=O` gave an inhibition in assay [1] of 17%.

`NS(=O)(=O)Oc1cccc(Br)c1`: the inhibition in assay [1] is 75.1%. This compound also gave an IC50 against Steryl-sulfatase of 257 uM l-1.
